For experiment [1], the target named is Estrogen receptor (Bos taurus) (UniProt Q9XSB5+P49884). Nature of the experiment: Relative binding affinity (RBA) for calf uterine estrogen receptor. The class given is protein assay. In outline:
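Displacement of [³H]estradiol from calf uterine cytosol; incubated 16 h at 4 °C. Dextran-coated charcoal stops incubation; after centrifugation, supernatant radioactivity counted. Six competitor concentrations spanning 50% competition; % bound vs log concentration plotted to obtain concentrations halving binding for unlabeled estradiol and test compound, giving RBA. Mean of four determinations.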

In experiment [2] the target is T1, Estrogen receptor (Mus musculus) (UniProt O08537+P19785). The experiment can be described thus: Inhibition of estrone-stimulated uterine growth in immature mice at 30 ug. It is filed as functional. In outline:
(§1)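 Immature female NMRI mice, 20 days old (15.0 ± 2.5 g), randomized into groups of 10. Compound in olive oil (0.1 mL) injected sc daily for 3 days together with estrone; uteri removed 24 h after the last injection, fixed in Bouin's solution, washed, dried and weighed. Effect expressed as uterus dry weight (mg)/body weight (g) × 100; inhibition of estrone-stimulated growth.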

Experiment [3] addresses T1, Estrogen receptor (Mus musculus). The experiment can be described thus: Anti-uterotrophic effect in mice at 3 ug. The class given is functional. In outline:
as §1

For experiment [4] the target is unchanged. Nature of the experiment: Inhibition of estrone-stimulated uterine growth in immature mice at 3 ug. The class given is functional. In outline:
as §1

The target is the same in experiment [5]. The experiment can be described thus: Anti-uterotrophic effect in mice at 10 ug. The class given is functional. In short, it runs like this:
as §1

Experiment [6] shares this target. Nature of the experiment: Anti-uterotrophic effect in mice at 30 ug. The class given is functional. In short, it runs like this: as §1
The target is the same in experiment [7]. The experiment can be described thus: Inhibition of estrone-stimulated uterine growth in immature mice at 10 ug. It is filed as functional. In outline: as §1
Experiment [8] has the same target. Nature of the experiment: Anti-uterotrophic effect in mice at 0 ug. It is filed as functional. In outline:
as §1

Experiment [9] shares this target. Nature of the experiment: Anti-uterotrophic effect in mice at 100 ug. The class given is functional. In outline: as §1
Experiment [10] shares this target.
Experiment [11] shares this target. The experiment can be described thus: Inhibition of estrone-stimulated uterine growth in immature mice at 300 ug. The class given is functional. In short, it runs like this: as §1
For experiment [12] the target is unchanged. The experiment can be described thus: Anti-uterotrophic effect in mice at 300 ug. It is filed as functional. In outline:
as §1

Experiment [13] shares this target. The experiment can be described thus: Inhibition of estrone-stimulated uterine growth in immature mice at 100 ug. The class given is functional. In outline: as §1

T1 sequence (O08537 whole entry, looked up): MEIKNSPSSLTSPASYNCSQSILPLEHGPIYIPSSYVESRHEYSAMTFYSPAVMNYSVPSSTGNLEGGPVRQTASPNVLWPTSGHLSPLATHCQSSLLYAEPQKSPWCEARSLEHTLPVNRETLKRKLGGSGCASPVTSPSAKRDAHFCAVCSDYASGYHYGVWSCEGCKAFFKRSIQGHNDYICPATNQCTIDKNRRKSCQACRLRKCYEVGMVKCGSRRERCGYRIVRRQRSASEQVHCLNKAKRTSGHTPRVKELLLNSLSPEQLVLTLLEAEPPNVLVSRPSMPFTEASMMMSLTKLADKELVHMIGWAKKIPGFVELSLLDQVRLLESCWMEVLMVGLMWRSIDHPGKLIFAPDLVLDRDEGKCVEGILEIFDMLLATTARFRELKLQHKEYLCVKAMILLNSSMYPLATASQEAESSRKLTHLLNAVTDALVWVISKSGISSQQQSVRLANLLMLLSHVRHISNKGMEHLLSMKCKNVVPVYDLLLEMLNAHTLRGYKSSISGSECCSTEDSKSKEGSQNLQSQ
T1 sequence (P19785 whole entry, looked up): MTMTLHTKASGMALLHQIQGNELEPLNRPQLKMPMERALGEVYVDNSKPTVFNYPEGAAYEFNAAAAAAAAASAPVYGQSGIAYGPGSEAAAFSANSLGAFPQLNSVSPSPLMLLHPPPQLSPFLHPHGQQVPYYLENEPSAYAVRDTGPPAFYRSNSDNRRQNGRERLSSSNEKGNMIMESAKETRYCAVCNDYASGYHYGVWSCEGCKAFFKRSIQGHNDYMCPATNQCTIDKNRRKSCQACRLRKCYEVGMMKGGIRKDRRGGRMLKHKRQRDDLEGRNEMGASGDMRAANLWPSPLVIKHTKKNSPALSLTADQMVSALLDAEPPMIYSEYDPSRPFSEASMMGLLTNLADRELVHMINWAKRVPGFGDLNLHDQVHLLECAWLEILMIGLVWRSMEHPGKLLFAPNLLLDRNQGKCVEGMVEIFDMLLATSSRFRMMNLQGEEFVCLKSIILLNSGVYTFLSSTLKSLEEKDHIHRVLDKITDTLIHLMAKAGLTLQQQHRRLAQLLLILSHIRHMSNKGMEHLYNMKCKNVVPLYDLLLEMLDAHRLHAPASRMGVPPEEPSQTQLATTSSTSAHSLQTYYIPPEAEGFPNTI

For orientation: inhibition means the relative decrease from the control value, in per cent. Low values mean a response near the control, high ones a response far below the control. `CC[C@H](c1cccc(O)c1)[C@@H](CC)c1cccc(O)c1` gave a relative binding affinity (RBA) in experiment [1] of 11. Moreover, the inhibition in [2] amounted to 51%; in experiment [4] it was 20%; in [7], 39%; in [9] it was 43%. Also, the Effect came to 40.1 in experiment [3]; 34.1 in experiment [5]; 30.2 in [6]; 14.5 in experiment [8]; 32.7 in [9].
Turning to `CC(C)[C@@H](c1ccc(O)cc1)[C@@H](c1ccc(O)cc1)C(C)C`, the relative binding affinity (RBA) in [1] was determined as 30.
For `CCC[C@H](c1ccc(O)cc1)[C@@H](CCC)c1ccc(O)cc1`, the relative binding affinity (RBA) in [1] was found to be 8.
Same read-out and setting: with `CC(C)(C)[C@H](c1cccc(O)c1)[C@H](c1cccc(O)c1)C(C)(C)C` the figure was 0.7.
Same read-out and setting: with `CCC(C)[C@@H](c1ccc(O)cc1)[C@@H](c1ccc(O)cc1)C(C)CC` (stereo partly drawn) the figure was 5.
As for `C[C@]12CC[C@@H]3c4ccc(O)cc4CC[C@H]3[C@@H]1CCC2=O`, the Effect in [10] worked out at 46.5.
In turn, `CC(C)(C)[C@H](c1ccc(O)cc1)[C@H](c1ccc(O)cc1)C(C)(C)C` displayed a relative binding affinity (RBA) in experiment [1] of 1.5.
Still for that read-out and setting: as for `CC[C@H](c1ccc(O)cc1)[C@@H](CC)c1ccc(O)cc1`, the figure is 25.
Turning to `CC(C)CC(c1cccc(O)c1)[C@H](CC(C)C)c1cccc(O)c1` (single isomer, unassigned), the relative binding affinity (RBA) in experiment [1] stood at 0.5. The inhibition in experiment [11] stood at 26%; in experiment [2] it was 19%; in experiment [9], 27%. Besides, the Effect in experiment [12] was determined as 38.2; in [6] it was 40.3; in experiment [8], 14.5; in experiment [9], 37.9.
The compound `CC(C)[C@@H](c1cccc(O)c1)[C@@H](c1cccc(O)c1)C(C)C` gave a relative binding affinity (RBA) in [1] of 15.
Still for that read-out and setting: with `CCC(C)[C@@H](c1cccc(O)c1)[C@@H](c1cccc(O)c1)C(C)CC` (stereo partly drawn) the figure was 3.
With `CCC[C@H](c1cccc(O)c1)[C@@H](CCC)c1cccc(O)c1`, the relative binding affinity (RBA) in [1] was determined as 4. For the same compound, the inhibition was 42% in experiment [11], 18% in [11] (in the assay text read “30 ug” for “300 ug”), 14% in experiment [7] and 37% in [13]. The Effect in [12] came out at 33; in experiment [5], 42.1; in experiment [6], 40.8; in experiment [8] it was 14.5; in experiment [9] it was 34.7.
On to `CC(C)C[C@H](c1ccc(O)cc1)[C@@H](CC(C)C)c1ccc(O)cc1`, for which, in experiment [1], the relative binding affinity (RBA) amounted to 1.5.

Values taken from ChEMBL document CHEMBL1123429, “Influence of alkyl chain ramification on estradiol receptor binding affinity and intrinsic activity of 1,2-dialkylated 1,2-bis(4- or 3-hydroxyphenyl)ethane estrogens and antiestrogens” (J Med Chem, 1986).
